Data from ChEMBL document CHEMBL1147366, “Cytotoxic and antimalarial alkaloids from the tubers of Stephania pierrei” (J Nat Prod, 1993).
In brackets after ≈: the same amount, converted by molar mass.

How the values were obtained:
[1] = Selectivity index, ED50 for human KB cells to ED50 for chloroquine-resistant Plasmodium falciparum W2; type: toxicity, cell-based; conditions: read-out: Ratio ED50
In short: (§1)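 Selectivity index is the ED50 in KB cells divided by the ED50 against the P. falciparum strain (D-6, chloroquine-sensitive; W-2, chloroquine-resistant). Parasite ED50s are expressed in ng/ml and KB ED50s in µg/ml.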

Plasmodium falciparum [2] = assay: Antimalarial activity after 24 hrs against chloroquine-resistant Plasmodium falciparum W2 infected type A+ human erythrocytes by [3H]hypoxanthine uptake; type: functional; conditions: read-out: ED50 (the source's name)
[3] = Selectivity index, ED50 for human KB cells to ED50 for chloroquine-sensitive Plasmodium falciparum D6; type: toxicity, cell-based; conditions: read-out: Ratio ED50; in short: as §1
Plasmodium falciparum [4] = assay: Antimalarial activity after 24 hrs against chloroquine-sensitive Plasmodium falciparum D6 infected type A+ human erythrocytes by [3H]hypoxanthine uptake; type: functional; conditions: read-out: ED50 (the source's name)
[5] = Cytotoxicity against human U373 cells after 3 days by SRB assay; type: functional, U-373MG ATCC; conditions: U373 MG, 72 h, read-out: ED50 (the source's name)
ZR-75-1 = assay: Cytotoxicity against human ZR-75-1 cells after 3 days by SRB assay; type: functional; conditions: ZR-75-1, 72 h, read-out: ED50 (the source's name)
[6] = Cytotoxicity against vinblastine-resistant human KBV1 cells after 3 days by SRB assay; type: functional; conditions: KB-V1, 72 h, read-out: ED50 (the source's name)
P388 = assay: Cytotoxicity against mouse P388 cells after 3 days by SRB assay; type: functional; conditions: P388, 72 h, read-out: ED50 (the source's name)
A-431 = assay: Cytotoxicity against human A431 cells after 3 days by SRB assay; type: functional; conditions: A-431, 72 h, read-out: ED50 (the source's name)
[7] = Cytotoxicity against human BCA1 cells after 3 days by SRB assay; type: functional; conditions: BCA1, 72 h, read-out: ED50 (the source's name)
SK-MEL-2 = assay: Cytotoxicity against human SK-MEL-2 cells after 3 days by SRB assay; type: functional; conditions: SK-MEL-2, 72 h, read-out: ED50 (the source's name)
HT-1080 = assay: Cytotoxicity against human HT1080 cells after 3 days by SRB assay; type: functional; conditions: HT-1080, 72 h, read-out: ED50 (the source's name)
LNCaP = assay: Cytotoxicity against human LNCAP cells after 3 days by SRB assay; type: functional; conditions: 72 h, read-out: ED50 (the source's name)
[8] = Cytotoxicity against human KB cells after 3 days by SRB assay; type: cell-based; conditions: read-out: ED50
[9] = Cytotoxicity against human LUC1 cells after 3 days by SRB assay; type: functional; conditions: LUC1, 72 h, read-out: ED50 (the source's name)
[10] = Cytotoxicity against human Col1 cells after 3 days by SRB assay; type: functional; conditions: Col1, 72 h, read-out: ED50 (the source's name)

| SMILES | selectivity ratio [1] | EC50 (Plasmodium falciparum [2]) [µg/mL] | selectivity ratio [3] | EC50 (Plasmodium falciparum [4]) [µg/mL] | EC50 [5] [µg/mL] | EC50 (ZR-75-1) [µg/mL] | EC50 [6] [µg/mL] | EC50 (P388) [µg/mL] | EC50 (A-431) [µg/mL] | EC50 [7] [µg/mL] | EC50 (SK-MEL-2) [µg/mL] | EC50 (HT-1080) [µg/mL] | EC50 (LNCaP) [µg/mL] | CC50 at 72 h [8] [µg/mL] | EC50 [9] [µg/mL] | EC50 [10] [µg/mL] |
| --- | --- | --- | --- | --- | --- | --- | --- | --- | --- | --- | --- | --- | --- | --- | --- | --- |
| COc1cc2c(cc1OC)CN1CCc3cc(OC)c(OC)c(O)c3[C@@H]1C2 | > 10 | 1.94 (≈ 5.22 µM) | > 9 | 2.23 (≈ 6 µM) |  |  |  |  |  |  |  |  |  |  |  |  |
| COC1=C[C@@]23CCN(C)[C@@H](Cc4ccc(OC)c(O)c42)C3=CC1=O |  | > 10 |  | > 10 |  |  |  |  |  |  |  |  |  |  |  |  |
| COc1cc2c(cc1OC)-c1c3c(cc4c1[C@@H](C2)NCC4)OCO3 |  | 1.03 (≈ 3.17 µM) | 2 | 0.47 (≈ 1.44 µM) | 0.6 (≈ 1.84 µM) | 1.7 (≈ 5.22 µM) | 0.7 (≈ 2.15 µM) | 0.6 (≈ 1.84 µM) | 0.8 (≈ 2.46 µM) | 2 (≈ 6.15 µM) | 3.3 (≈ 10.1 µM) | 1.7 (≈ 5.22 µM) | 1.5 (≈ 4.61 µM) | 0.8 (≈ 2.46 µM) | 13.2 (≈ 40.6 µM) | 1.7 (≈ 5.22 µM) |
| CN1CCc2cc3c(c4c2[C@H]1Cc1cc(O)ccc1-4)OCO3 | 4 | 1.78 (≈ 6.03 µM) | 2 | 3.15 (≈ 10.7 µM) | 4.9 (≈ 16.6 µM) | 13.6 (≈ 46 µM) | 1.2 (≈ 4.06 µM) | > 5 | 6.7 (≈ 22.7 µM) | 8.9 (≈ 30.1 µM) | > 20 | 7.6 (≈ 25.7 µM) | 7.3 (≈ 24.7 µM) | 4.1 (≈ 13.9 µM) | 6.9 (≈ 23.4 µM) | 11.9 (≈ 40.3 µM) |
| COc1ccc2c(c1)C[C@@H]1c3c(cc4c(c3-2)OCO4)CCN1C | 1 | 1.61 (≈ 5.2 µM) | > 1 | 2.56 (≈ 8.28 µM) | 1.3 (≈ 4.2 µM) | 2.6 (≈ 8.4 µM) | 1.2 (≈ 3.88 µM) | > 5 | 1.3 (≈ 4.2 µM) | 2.9 (≈ 9.37 µM) | > 20 | 1.8 (≈ 5.82 µM) | 2.9 (≈ 9.37 µM) | 2.5 (≈ 8.08 µM) | 12.2 (≈ 39.4 µM) | 3.2 (≈ 10.3 µM) |
| COc1c(O[C@@H]2O[C@H](CO)[C@@H](O)[C@H](O)[C@H]2O)cc2c3c1-c1ccccc1C[C@H]3NCC2 |  | > 10 |  | > 10 | > 20 | > 20 | > 20 | > 20 | > 20 | > 20 | > 20 | > 20 | > 20 | > 20 | > 20 | > 20 |
| COc1cc2c(cc1OC)[C@@H]1Cc3ccc(O)c(OC)c3CN1CC2 | > 24 | 0.84 (≈ 2.46 µM) | > 7 | 2.84 (≈ 8.32 µM) |  |  |  |  |  |  |  |  |  |  |  |  |
| COC1=C(OC)[C@]23CCc4cc5c(cc4[C@]2(CCN3C)CC1=O)OCO5 |  | > 10 |  | > 10 |  |  |  |  |  |  |  |  |  |  |  |  |
| COc1cc2c(cc1OC)[C@@H]1Cc3ccc(OC)c(OC)c3C[N+]1(C)CC2.[Cl-] (some centres undefined) |  | > 10 |  | > 10 |  |  |  |  |  |  |  |  |  |  |  |  |
| COc1cc2c(cc1OC)[C@@H]1Cc3ccc(OC)c(OC)c3CN1CC2 [TETRAHYDROPALMATINE] |  | 5.02 (≈ 14.1 µM) |  | > 10 |  |  |  |  |  |  |  |  |  |  |  |  |
| C[C@@H]1CC[C@H]2[C@@H](C)C(=O)O[C@@H]3O[C@@]4(C)CC[C@@H]1[C@]32OO4 [ARTEMISININ] | 40000 | 0.0005 (≈ 0.00177 µM) | > 33300 | 0.0006 (≈ 0.00213 µM) |  |  |  |  |  |  |  |  |  |  |  |  |
| COc1cc2c(cc1O)C[C@H]1c3c(cc4c(c3-2)OCO4)CCN1C [CASSYTHICINE] | 3 | 2.26 (≈ 6.95 µM) | 2 | 2.29 (≈ 7.04 µM) | 4.8 (≈ 14.8 µM) | 9.8 (≈ 30.1 µM) | 1.2 (≈ 3.69 µM) | > 5 | 10.5 (≈ 32.3 µM) | 6.8 (≈ 20.9 µM) | 8.9 (≈ 27.4 µM) | 7.6 (≈ 23.4 µM) | 6.1 (≈ 18.7 µM) | 3 (≈ 9.22 µM) | 6.6 (≈ 20.3 µM) | 7.3 (≈ 22.4 µM) |
| CCN(CC)CCCC(C)Nc1ccnc2cc(Cl)ccc12 (centres undefined) [CHLOROQUINE] |  | 0.0112 (≈ 0.035 µM) |  | 0.0013 (≈ 0.00406 µM) |  |  |  |  |  |  |  |  |  |  |  |  |
